This is an account of results in ChEMBL document CHEMBL3132837, “VUT-MK142 : a new cardiomyogenic small molecule promoting the differentiation of pre-cardiac mesoderm into cardiomyocytes” (2013).

Structures are written as SMILES. Activity calls are given as the source filed them. The calls are words filed in the database; no cut-off is given here.

Assay [1] relates to P19. The assay can be described thus: Cardiomyogenic activity in mouse P19 cells assessed as upregulation of ANF gene expression at 1 uM after 7 days by luciferase reporter assay relative to control. Format: functional, cell-based. The method in brief:
(§1)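 P19 and C2C12 cells transiently transfected with rat ANF promoter firefly luciferase plasmid plus pRL-SV40 Renilla control one day before treatment. P19: 7 days in induction medium (MEM-alpha, 5% FBS). C2C12: 7 days in differentiation medium (2% horse serum), compound added at the switch. Compound 1 μM, DMSO 0.005% in all wells, media refreshed twice. Dual-luciferase read-out, Renilla-normalised, expressed relative to DMSO control; n=3–10 independent preparations; 10 nM retinoic acid in P19 as positive control.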
A general note: In a reporter assay the amount or activity of a reporter protein is the signal.

The subject of assay [2] is C2C12. The assay can be described thus: Cardiomyogenic activity in mouse C2C12 cells assessed as upregulation of ANF gene expression at 1 uM after 7 days by luciferase reporter assay relative to control. Format: functional, cell-based. Summed up:
as §1

Assay [3] is described as follows: Cardiomyogenesis in mouse cardiovascular progenitor cells assessed as upregulation of tropomyosin gene expression at 1 uM by RT-PCR analysis. Format: functional.
The species named for assay [4] is Mus musculus. The assay can be described thus: Cardiomyogenesis in mouse cardiovascular progenitor cells assessed as formation of cardiac bodies at 1 uM compound by phase contrast microscopy relative to control. The note with it: Heart.
A short description of assay [5]: Cardiomyogenesis in mouse cardiovascular progenitor cells assessed as upregulation of Mesp1 gene expression at 1 uM by RT-PCR analysis. Format: functional.
The species named for assay [6] is Mus musculus. The assay can be described thus: Cardiomyogenesis in mouse cardiovascular progenitor cells assessed as formation of cardiac bodies at 1 uM compound treated on day 0 to day 5 of myocardial differentiation commitment by phase contrast microscopy relative to control. Format: functional. As to conditions: Heart. The method in brief:
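A5 CVPCs from newborn mouse hearts, grown in M15 on inactivated SNL76/7 feeders, aggregated into cardiac bodies in hanging drops (900 ± 50 cells per drop, 4.5 days), then plated on gelatine. Compound 1 μM or 0.005% DMSO present days 0–5. Beating CBs scored by microscopy for at least 20 days, 80 CBs per experiment, normalised daily to DMSO control.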

The nature of assay [7]: Cardiomyogenesis in mouse cardiovascular progenitor cells assessed as upregulation of Nkx2.5 gene expression at 1 uM by RT-PCR analysis. Format: functional.
Assay [8] is described as follows: Cardiomyogenesis in mouse cardiovascular progenitor cells assessed as upregulation of Gata4 gene expression at 1 uM by RT-PCR analysis. Format: functional.
For assay [9], the species on record is Mus musculus. The assay can be described thus: Cardiomyogenesis in mouse cardiovascular progenitor cells assessed as formation of cardiac bodies with beating at 1 uM compound treated on day 5 to day 13 of myocardial differentiation commitment measured on day 11 to 13 by phase contrast microscopy relative to control. Format: functional. The note with it: Heart.

Assay [10] is described as follows: Cardiomyogenesis in mouse cardiovascular progenitor cells assessed as upregulation of brachyury gene expression at 1 uM by RT-PCR analysis. Format: functional.
Assay [11] is described as follows: Cardiomyogenesis in mouse cardiovascular progenitor cells assessed as upregulation of Eomes gene expression at 1 uM by RT-PCR analysis. Format: functional.
Assay [12] relates to C2C12. As to the kind of experiment: Cardiomyogenic activity in mouse C2C12 cells assessed as upregulation of Nkx2.5 gene expression at 1 uM after 7 days by luciferase reporter assay relative to control. Format: functional. The method in brief: (§2)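 Nkx2.5 promoter firefly luciferase plasmid (pGL3b backbone) co-transfected with Renilla control one day before treatment. P19 cells treated in MEM-alpha/5% FBS induction medium; C2C12 cells treated in 2% horse serum differentiation medium. Compound 1 μM or 0.005% DMSO for 7 days, media refreshed twice. Dual-luciferase activity expressed as fold over DMSO control; paired two-tailed t-test on raw data.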

In assay [13] the test system is P19. The assay can be described thus: Cardiomyogenic activity in mouse P19 cells assessed as upregulation of Nkx2.5 gene expression at 1 uM after 7 days by luciferase reporter assay relative to control. Format: functional. The method in brief: as §2
The nature of assay [14]: Cardiomyogenesis in mouse cardiovascular progenitor cells assessed as upregulation of Mef2C gene expression at 1 uM by RT-PCR analysis. Format: functional.

Consider `COc1ccc(Nc2cccc(NCCO)n2)cc1`, for which the outcome in the assay with P19 [1] and in the assay on C2C12 [2] was Active.
For `COc1ccc(Nc2cc(NC3CCCCC3)ncn2)cc1`, the result (in [3]; in assay [5]; in the assay listed under Mus musculus [6]; in assay [8]; in [11]) was inactive. Moreover, the outcome (in the assay filed under Mus musculus [4]; in assay [7]; in the assay filed under Mus musculus [9]; in [10]; in the assay on P19 [1]; in the assay on C2C12 [2]) was Active. In addition, the outcome in assay [14] was Active. The “fold change (FC)” value in the assay with C2C12 [12] was 2.2; in the assay with P19 [13], 3.1.
On to `OCCNc1cccc(Nc2ccc(Oc3ccccc3)cc2)n1`, for which the outcome with P19 [1] and with C2C12 [2] was inactive.
As for `COc1ccc(Nc2cc(NCCO)ncn2)cc1`, the result in the assay on P19 [1] and in the assay with C2C12 [2] was Active.
For `CCNc1cc(Nc2ccc(OC)cc2)ncn1`, the result in the assay on C2C12 [2] was Active.
Regarding `CNc1cc(Nc2ccc(OC)cc2)ncn1`, the outcome in the assay filed under Mus musculus [4], in the assay filed under Mus musculus [6], with P19 [1] and in the assay on C2C12 [2] was inactive.
As to `COc1ccc(Nc2nccc(NCCO)n2)cc1` [CARDIOGENOL C], the outcome in the assay with P19 [1] and with C2C12 [2] was Active. Besides, the “fold change (FC)” value in the assay with C2C12 [12] is given as 1.4; in the assay with P19 [13] it was 1.6.
